p97 ATPase inh: inhibitors of human p97 ATPase; recombinant p97 ATPase, Kinase-Glo ATP luminescence, 3 h; P55072; inhibition, % at 8 µM; 0.42% of 220,000 active; in the data active = inhibition above about 15%;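 note: 0% = DMSO vehicle and 100% = wells lacking enzyme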
G6PDH CS: L. mesenteroides G6PDH inhibition counter-screen; 0.12% of 200,000 active; Purified L. mesenteroides G6PDH, diaphorase/resazurin coupled fluorescence, 45 min; inhibition, % at 5 µM; in the data active = inhibition above about 50%
Diaphorase inh: inhibits diaphorase or chemically oxidizes, flagging diaphorase assay artifacts | diaphorase resazurin-to-resorufin fluorescence, NADH, 16 min; bacterial (C. kluyveri) enzyme, not human | AID 1217 | 0.69% of 190,000 active | inhibition, % at 20 µM;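 active = primary screen inhibition at 20 µM above a set limit, cut at about 50% in these data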;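 note: plate controls were DMSO with full reaction for no effect and wells lacking NADH for full effect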
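Test system: diaphorase enzyme from Clostridium kluyveri; amount: diaphorase at 0.14 U/mL in enzyme working solution; detection: fluorescence of resorufin formed from resazurin, Ex 544/Em 590 nm; times: reaction incubation of 16 min at room temperature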
SUMO HTRF inh: SUMOylation inhibition. 0.36% of 290,000 active. AID 2006. P63279. HTRF SUMOylation assay, SAE1/SAE2 + UBC9, in vitro. inhibition, % at 35 µM; in the data active = inhibition above about 50%, passing the limit was not always enough; inconclusive = no clear call, values can overlap the other calls
HKDC1 inh: inhibitors of human hexokinase HKDC1; Q2TB90; inhibition, % at 20 µM; recombinant HKDC1, G6PDH/diaphorase resazurin coupled fluorescence; 0.16% of 340,000 active;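 active = inhibition above about 35% when tested at 20 µM, limit read from the data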;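 note: plate controls were DMSO wells with enzyme for no effect and DMSO wells lacking enzyme for full effect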
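Test system: Recombinant HKDC1 (HK5) hexokinase enzyme, produced in-house | Input: HKDC1 at 5 µg/mL | Buffer or medium: Tris pH 8.0 buffer with MgCl2, Tween-20, BSA, BME | Schedule: 90 min reaction incubation at room temperature, dark | Technique: Resazurin-to-resorufin fluorescence via G6PDH and diaphorase coupling, 525/613 nm | Controls: DMSO wells with and without enzyme mix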
* hit, by the source's call; ? = inconclusive; nt = not tested or not shown. Rows were chosen to be rich in hits. Some 0.95% of all compounds tested hit in one or more screens of this group.

SMILES	p97 ATPase inh	G6PDH CS	Diaphorase inh	SUMO HTRF inh	HKDC1 inh
COn1c(C)c(C)c2c3nonc3ccc21	19*	nt	nt	82	11
CC1CCN(S(=O)(=O)c2ccc(NC(=O)CCNC(=O)c3ccc(Cl)cc3)cc2)CC1	nt	nt	nt	nt	-5
CCC(C)[C@H](NC(=O)[C@H](Cc1ccccc1)n1c(=O)[nH]c2ccccc2c1=O)C(=O)N1CCC[C@@H]1C(=O)O (some centres undefined)	nt	nt	nt	1	-4
CCOc1ncccc1C(=O)OCC(=O)NC1CCCCCC1	nt	nt	nt	nt	-2
CCN(C(=S)Nc1cccnc1)c1ccccc1	2	7	19	-4	0
Cc1cc2nc3c(=O)[nH]c(=S)[nH]c3nc2cc1NC(=O)C(F)(F)F	nt	nt	nt	60*	-2
Cn1cccc1/C=N/n1c(-c2ccc(Cl)cc2)n[nH]c1=S	5	-14	28	13	1
Oc1ccccc1/C=N/Nc1ncc(Br)cn1	2	58*	14	20	10
Cn1c(/N=C/c2c(O)ccc3ccccc23)nc2ccccc21	3	12	77*	4	54*
O=C1C(=O)N(CCCn2ccnc2)C(c2ccc([N+](=O)[O-])cc2)/C1=C(\O)c1ccc2c(c1)OCCO2 (centres undefined)	nt	nt	nt	nt	-5
Cc1cccc(CSc2nc3c(c(-c4cccs4)c2C#N)CN(C)CC3)c1	6	0	58*	16	-3
Nc1ccc2nc3c(=O)n(C4CCCCC4)c(=O)[nH]c3nc2c1	11	nt	nt	61*	20
COc1ccc(-c2cc3nc(-c4ccccc4)cc(N4CCC(O)CC4)n3n2)cc1	-4	17	50*	28	-5
O=C(Cn1c(-c2ccccc2)noc1=O)Nc1ccc(S(=O)(=O)N2CCOCC2)cc1	-6	3	16	32	-3
Cc1ccccc1C(=O)N1CCN(c2ccc(NC(=O)c3ccc([N+](=O)[O-])o3)cc2)CC1	nt	nt	nt	13	-3
CCCCn1c(=O)[nH]c2nc3cc(N)ccc3nc2c1=O	3	17	67*	98*	17
CNc1ccc(Br)cc(C(=O)/C=C/c2ccc(OC)cc2OC)c1=O	5	21	42	26	25
O=C(CCCCCNc1nc(=S)[nH]c2ccccc12)N1CCN(c2ccccn2)CC1	0	2	52*	10	nt
CC(C)(C)C1=CC(=O)C(N2CCOCC2)=CC1=O	1	55*	32	1	14
O=C(NNC(=O)c1sc2ccccc2c1Cl)Nc1ccc(Cl)cc1	-3	4	-10	52*	-6
CC1=CC(=Nc2c(C)n(C)n(-c3ccccc3)c2=O)C=C(C)C1=O	9	2	70*	16	6
CCC1CCCCN1c1nc2c(C=O)c(C)nn2c2ccccc12 (centres undefined)	0	-24	68*	20	-8
O=C1NC(=S)S/C1=C\c1ccc(SCc2ccccc2)o1	11	-13	35	38	7
CC(=O)Nc1ccc(-c2nc3ccc(NC(C)=O)cc3o2)cc1	nt	nt	nt	51*	8
Cc1cc(NC(=O)CSc2nc3cc(C(=O)NCCCOC(C)C)ccc3c(=O)n2Cc2ccco2)no1	1	6	3	50*	-2
SMILES	p97 ATPase inh	G6PDH CS	Diaphorase inh	SUMO HTRF inh	HKDC1 inh
CCNc1ccc(Br)cc(C(=O)/C=C/c2ccc3c(c2)OCO3)c1=O	5	38	59*	22	21
CC(=O)c1c(N)[nH]c(-c2ccccc2)nc1=S	9	-4	50*	7	4
O=C(Nc1ccc(Cl)c(S(=O)(=O)N2CCCCC2)c1)c1cccnc1	nt	nt	nt	nt	4
CC(=O)Nc1ccc2nc3ccccc3nc2c1	5	nt	nt	92*	16
Cc1ccc(-c2[nH]c(-c3ccc(C(=O)O)cc3)nc2-c2ccccc2)cc1	-2	-12	23	58*	-5
O=[n+]1c2c(n([O-])c3cc(Br)ccc31)CCCC2	2	-15	17	4	-9
COc1cccc(CN(C)C(=O)CNC(=O)c2ccc(-c3ccccc3)cc2)c1OC	nt	nt	nt	-10	-1
CCC(C)C1=CC(=Nc2c(C)n(C)n(-c3ccccc3)c2=O)C=C(C(C)CC)C1=O (centres undefined)	5	-4	68*	1	-6
COc1cc(C(Nc2ccccn2)c2ccc3ccc(C)nc3c2O)cc(OC)c1O (centres undefined)	3	61*	63*	-16	8
CCC(=O)Nc1c(S(=O)(=O)c2ccc(C)cc2)c2nc3ccccc3nc2n1C(C)c1ccccc1 (centres undefined)	-6	-2	27	-4	-2
Cc1onc(-c2c(F)cccc2Cl)c1C(=O)Nc1cccc(S(=O)(=O)NCc2ccco2)c1	3	7	20	-10	1
Cc1ccc(S(=O)(=O)Nc2ccc(O)c3ncccc23)cc1	2	50*	57*	-28	13
COc1cccc(C(C[N+](=O)[O-])c2c(C)[nH]n(-c3ccccc3)c2=O)c1 (centres undefined)	nt	nt	nt	97*	0
O=C(NN1C(=O)/C(=C/C=C/c2ccccc2)SC1=S)c1ccncc1	6	5	18	6	-9
O=C(O)c1ccc(-c2nc(-c3ccccc3)c(-c3cccs3)[nH]2)cc1	6	nt	nt	30	-6
CCCCc1nc(SCc2ccc([N+](=O)[O-])cc2)n[nH]1	3	6	10	16	-6
COc1ccc(N2Cc3ccc(C(=O)N/N=C\c4ccc(O)cc4O)cc3C2)cc1	nt	nt	nt	66*	nt
O=C(N/N=C\c1c(O)ccc2ccccc12)c1ccc(O)cc1	nt	nt	nt	-57	1
COc1cc(OC)cc(C(=O)NC(C(=O)NCCc2ccccn2)C(C)C)c1 (centres undefined)	nt	nt	nt	nt	0
Cn1c2ccccc2c2nnc(SCN3C(=O)c4ccccc4C3=O)nc21	nt	0	28	7	nt
COc1ccc2cc3c(N)c(C(=O)NCc4ccco4)sc3nc2c1	7	-63	29	11	9
CCCCN(C(=O)c1ccc(N2CCCC2=O)cc1)c1c(N)n(Cc2ccccc2)c(=O)[nH]c1=O	nt	nt	nt	nt	-6
Cc1ccc(C2C(C#N)=C(N)Oc3c2sc2ccccc32)o1 (centres undefined)	-1	32	55*	36	nt
O=C1CC(c2ccc(O)c(O)c2)Oc2c1ccc(O)c2O (centres undefined)	nt	nt	nt	73*	2
COc1ccc(NC(=O)N(CCCN(C)C)Cc2cc3cc(OC)ccc3[nH]c2=O)cc1	3	7	-18	-4	-8
CCN1CCN(S(=O)(=O)c2c[nH]c(C(=O)OC)c2)CC1	nt	nt	nt	17	3
O=C(O)c1ccc(CSc2nc3ccccc3[nH]2)cc1	nt	nt	nt	14	4
CC(C)(C)c1cc(CN(CCO)CCO)cc(C(C)(C)C)c1O	-8	-9	70*	-1	8
